The source of these data is ChEMBL document CHEMBL1926620, “Aza vinyl sulfones: synthesis and evaluation as antiplasmodial agents” (Bioorg Med Chem, 2011).

Structures are written as SMILES.

A short description of assay [1]: Inhibition of Plasmodium falciparum falcipain-2 using Z-Leu-Arg-AMC as substrate after 10 mins by spectrofluorimetry. In short, it runs like this: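 Enzyme at 1 nM in 100 mM sodium acetate pH 6.0, 5 mM DTT, 0.75% DMSO, 25 °C; preincubated 10 min with serial 1:5 compound dilutions (50 µM down to 0.65 nM), then 25 µM Z-Leu-Arg-AMC added; fluorescence read immediately. IC50 from percent inhibition versus no-inhibitor controls.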

Another assay relates to Plasmodium falciparum. The assay can be described thus: Antiplasmodial activity against ring stage Plasmodium falciparum W2 infected in human red blood cells after 48 hrs by flow cytometry. Format: functional, organism-based. The note with it: W2, 48 h. (In general: A flow cytometer gives signals particle by particle.)
The next assay concerns the target T1, Papain (Carica papaya, UniProt P00784).
T1 sequence (P00784 whole entry): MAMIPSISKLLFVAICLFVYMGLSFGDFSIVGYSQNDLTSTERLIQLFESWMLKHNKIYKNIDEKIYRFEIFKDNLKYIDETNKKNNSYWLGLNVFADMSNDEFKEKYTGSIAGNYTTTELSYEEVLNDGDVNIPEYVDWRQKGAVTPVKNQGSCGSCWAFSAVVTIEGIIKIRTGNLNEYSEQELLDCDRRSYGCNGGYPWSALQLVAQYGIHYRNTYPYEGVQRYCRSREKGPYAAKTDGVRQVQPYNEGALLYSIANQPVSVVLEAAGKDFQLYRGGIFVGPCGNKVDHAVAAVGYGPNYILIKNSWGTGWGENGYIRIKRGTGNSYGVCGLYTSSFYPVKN
The assay can be described thus: Inhibition of papaya papain using Z-Leu-Leu-Arg-AMC as substrate after 30 mins by spectrofluorometry. Summed up: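 Papain activated in buffer at 5 µg/mL, 10 mM PBS pH 7.4 with 5 mM DTT, 37 °C, inhibitor serial dilutions in DMSO; 30 µM Z-Leu-Leu-Arg-AMC started the reaction (Km 0.4 µM, saturating). Fluorescence (ex 355/em 460 nm) monitored 30 min; E64 positive control; IC50 by non-linear regression of log concentration versus % activity; triplicate.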

For the compound `COc1c(N[C@@H](CC(C)C)C(=O)NN(CCc2ccccc2)C(=O)/C=C/S(C)(=O)=O)c(=O)c1=O`, the IC50 (in general, the midpoint of a concentration-inhibition curve) is > 50 µM in assay [1] and 2.5 µM in the assay with Plasmodium falciparum.

On to `O=C(N[C@@H](Cc1ccccc1)C(=O)NN(CCc1ccccc1)C(=O)/C=C/S(=O)(=O)c1ccccc1)OCc1ccccc1`, for which the IC50 against Papain was > 50 µM; in the assay with Plasmodium falciparum, 9 µM.

Turning to `CC(C)C[C@H](NC(=O)[C@H]1O[C@@H]1C(=O)O)C(=O)NCCCCN=C(N)N` [E-64], the IC50 in assay [1] worked out at 0.11 µM; at Papain, 0.002 µM.

As for `COc1c(N[C@@H](CC(C)C)C(=O)NNC(=O)/C=C/S(=O)(=O)c2ccccc2)c(=O)c1=O`, the IC50 in assay [1] was > 50 µM; in the assay with Plasmodium falciparum, 3.5 µM.

`O=C(CNC(=O)OCc1ccccc1)NN(CCc1ccccc1)C(=O)/C=C/S(=O)(=O)c1ccccc1`: the results for the IC50 at Papain and in the assay with Plasmodium falciparum were > 50 µM and > 10 µM, respectively.

As for `COc1c(N[C@@H](CC(C)C)C(=O)NN(CCc2ccccc2)C(=O)/C=C/S(=O)(=O)c2ccccc2)c(=O)c1=O`, the IC50 in assay [1] is > 50 µM; in the assay on Plasmodium falciparum, > 10 µM.

On to `CC(C)C[C@H](NC(=O)OC(C)(C)C)C(=O)NN(CCc1ccccc1)C(=O)/C=C/S(C)(=O)=O`, for which the values for the IC50 (in assay [1]; with Plasmodium falciparum) were > 50 µM and 46.6 µM, respectively.

With `CCCCOc1c(N[C@@H](CC(C)C)C(=O)NN(Cc2ccccc2)C(=O)/C=C/S(=O)(=O)c2ccccc2)c(=O)c1=O`, the IC50 in assay [1] is > 50 µM; in the assay on Plasmodium falciparum, 1.2 µM.

In the assay with Plasmodium falciparum, `CC(C)C[C@H](NC(=O)OC(C)(C)C)C(=O)NNC(=O)/C=C/S(=O)(=O)c1ccccc1` gave an IC50 of 33.5 µM.

Regarding `CCCCOc1c(N[C@@H](CC(C)C)C(=O)NNC(=O)/C=C/S(=O)(=O)c2ccccc2)c(=O)c1=O`, the values for the IC50 (in assay [1]; in the assay with Plasmodium falciparum) were > 50 µM and 2.6 µM, respectively.

Regarding `CC(C)C[C@H](NC(=O)OC(C)(C)C)C(=O)NN(CCc1ccccc1)C(=O)/C=C/S(=O)(=O)c1ccccc1`, the IC50 in assay [1] was > 50 µM; in the assay with Plasmodium falciparum, 15.4 µM.

`COc1c(N[C@@H](CC(C)C)C(=O)NNC(=O)/C=C/S(C)(=O)=O)c(=O)c1=O`: the values for the IC50 (in assay [1]; with Plasmodium falciparum) were > 50 µM and 2.3 µM, respectively.

As for `CC(C)C[C@H](NC(=O)OC(C)(C)C)C(=O)NN(Cc1ccccc1)C(=O)/C=C/S(C)(=O)=O`, the IC50 in assay [1] is > 50 µM; in the assay with Plasmodium falciparum, 21.6 µM.

As to `COc1c(N[C@@H](CC(C)C)C(=O)NN(Cc2ccccc2)C(=O)/C=C/S(C)(=O)=O)c(=O)c1=O`, the IC50 in assay [1] was > 50 µM; in the assay with Plasmodium falciparum it was > 10 µM.

On to `COc1c(N[C@@H](CC(C)C)C(=O)NN(Cc2ccccc2)C(=O)/C=C/S(=O)(=O)c2ccccc2)c(=O)c1=O`, for which the IC50 in assay [1] is > 50 µM; in the assay with Plasmodium falciparum, 0.95 µM.

As to `CC(C)C[C@H](NC(=O)OCc1ccccc1)C(=O)NN(CCc1ccccc1)C(=O)/C=C/S(=O)(=O)c1ccccc1`, the IC50 against Papain is > 50 µM; in the assay on Plasmodium falciparum it was > 10 µM.

The compound `CC(C)C[C@H](NC(=O)OC(C)(C)C)C(=O)NNC(=O)/C=C/S(C)(=O)=O` showed an IC50 with Plasmodium falciparum of 34.2 µM.

Regarding `CCCCOc1c(N[C@@H](CC(C)C)C(=O)NN(CCc2ccccc2)C(=O)/C=C/S(=O)(=O)c2ccccc2)c(=O)c1=O`, the values for the half-inhibitory concentration (IC50) (in assay [1]; in the assay with Plasmodium falciparum) were > 50 µM and 4.5 µM, respectively.

As for `CC(C)C[C@H](NC(=O)OC(C)(C)C)C(=O)NN(Cc1ccccc1)C(=O)/C=C/S(=O)(=O)c1ccccc1`, the IC50 (in assay [1]; in the assay on Plasmodium falciparum) was > 50 µM throughout.

Regarding `CC(C)C[C@H](NC(=O)N1CCOCC1)C(=O)NNC(=O)/C=C/S(=O)(=O)c1ccccc1`, the IC50 against Papain was > 50 µM; with Plasmodium falciparum, > 10 µM.

With `CC(C)C[C@H](NC(=O)N1CCOCC1)C(=O)NN(CCc1ccccc1)C(=O)/C=C/S(=O)(=O)c1ccccc1`, the IC50 is > 50 µM against Papain and 3.4 µM with Plasmodium falciparum.
